Screening results as filed in PubChem.
Shown are actives, neighbours in structure and some others; about 2.5% of the full set was active somewhere.
UCH37 DUB inh – inhibitors of human UCH37 deubiquitinase, primary screen, biochemical, Ub-AMC cleavage, fluorescence; Ubiquitin carboxyl-terminal hydrolase isozyme L5 (Homo sapiens), Q9Y5K5; purified proteasome/UCH37; inhibition, % (no concentration beside the values); 330,000 compounds, 0.33% hits;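 active = mean inhibition over replicate wells above about 20%, limit read from the data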
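Material: human UCH37 enzyme supplied as purified proteasome complex. Measure: % inhibition of Ub-AMC cleavage fluorescence. Medium: pH 7.4 Tris-HCl (50 mM) with ovalbumin, ATP-MgCl2, DTT. Times: 30 min preincubation with enzyme, 25 min cleavage at room temperature. Detection: AMC fluorescence intensity at 355/460 nm.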
T cell modulator – modulators of CD8 T cell-vesicle binding, primary screen, mouse 2C CD8+ T cells, flow cytometry | 330,000 compounds, 0.068% hits | response (vesicle binding), % at 7 µM | 2C CD8+ T cell-vesicle binding; active compounds read low;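 active = response, share of CD8 T cells binding vesicles, and their 90th percentile fluorescence all below set limits, cut at about 80% in these data, passing the limit was not always enough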;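 also: values below 100% mean blocked vesicle binding to the CD8+ T cells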
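Assay system: 2C TCR transgenic mouse naive CD8+ T cells, MACS-purified | Read-out: CD8+ gate FL2 mean fluorescence as % of same-row positive control | Signal: High-throughput flow cytometry with anti-B7-1 and anti-CD8 staining | Timing: Binding step 1.5 h, 37 °C, antibody labelling 20 min, ice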
Rce1 inhib – yeast Rce1p protease inhibitors, primary screen, biochemical, fluorescence, cell-free homogeneous; yeast membranes, quenched prenylated peptide cleavage fluorescence; calls only; 290,000 compounds, 0.27% hits; CAAX prenyl protease 2 (Saccharomyces cerevisiae (strain ATCC 204508 / S288c)), Q03530;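 active = fall in fluorescence gain of 50% or more versus controls, with final raw signal at or below 3038400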
MEKK2 WT-MEK5 – modulators of MEK5 binding to wildtype MEKK2, primary screen, biochemical, multiplex bead flow cytometry, Alexa488-MEK5; Alexa488-MEK5 binding to MEKK2 WT; actives lie on both sides; 290,000 compounds, 1.1% hits; binding response (% of control), % at 10 µM; in the data active = binding response below about 67% or above about 130%
MEKK2 mut-MEK5 – MEK5 binding signal on mutant MEKK2 PB1, primary screen, biochemical, multiplex bead flow cytometry, Alexa488-MEK5; Alexa488-MEK5 binding to MEKK2 mutant; AID 1530, 2009; 290,000 compounds, 0.35% hits; percent response, % at 10 µM; in the data active = percent response above about 24%, passing the limit was not always enough
MEKK3 PB1 HTS – modulators of MEKK3-MEK5 PB1 binding, primary screen, biochemical, wildtype MEKK3, multiplex bead flow cytometry, Alexa488-MEK5; bead-based flow cytometry, Alexa488-MEK5 binding to MEKK3; actives lie on both sides; 0 = blocked by unlabeled MEK5, 100 = vehicle; Mitogen-activated protein kinase kinase kinase 3 (Homo sapiens), Q99759; 290,000 compounds, 1.4% hits; binding response (% of control), % at 10 µM; AID 1529, 2009;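 active = binding response more than 3 SD above or below the average of its plate-row segment, actives on both sides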;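 also: Alexa488 bead fluorescence after subtracting the streptavidin-only scavenger bead signal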
Target sequence (Q99759 whole entry, looked up): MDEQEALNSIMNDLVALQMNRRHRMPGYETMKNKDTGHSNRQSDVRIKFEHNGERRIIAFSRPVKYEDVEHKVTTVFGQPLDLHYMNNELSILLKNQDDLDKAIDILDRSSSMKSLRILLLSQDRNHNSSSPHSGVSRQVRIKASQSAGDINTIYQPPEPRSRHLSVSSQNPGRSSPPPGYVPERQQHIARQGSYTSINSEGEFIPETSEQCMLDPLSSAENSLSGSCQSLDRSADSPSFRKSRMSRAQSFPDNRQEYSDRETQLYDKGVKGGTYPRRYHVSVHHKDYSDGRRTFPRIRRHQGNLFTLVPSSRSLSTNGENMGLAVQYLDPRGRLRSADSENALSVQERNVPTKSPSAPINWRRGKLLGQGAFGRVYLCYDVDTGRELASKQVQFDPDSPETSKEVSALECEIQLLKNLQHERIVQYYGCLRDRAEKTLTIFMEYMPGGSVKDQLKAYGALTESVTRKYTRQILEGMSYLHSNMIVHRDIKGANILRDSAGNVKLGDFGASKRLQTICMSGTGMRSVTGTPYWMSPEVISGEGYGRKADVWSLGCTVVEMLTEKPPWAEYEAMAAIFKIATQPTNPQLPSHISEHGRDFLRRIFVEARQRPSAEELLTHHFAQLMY
MEKK2wt confirm – modulators of MEK5 binding to wildtype MEKK2, confirmation, biochemical, single concentration, multiplex bead flow cytometry; shares compounds with MEKK3 PB1 HTS; Alexa488-MEK5 binding to MEKK2 WT; actives lie on both sides; binding response (% of control), % at 10 µM; 5,900 compounds, 2.4% hits; AID 1892, 2009; in the data active = binding response below about 16% or above about 210%; inactive = in between
MEKK2mut confirm – mutant MEKK2 PB1-MEK5 binding signal retest – biochemical, single concentration, multiplex bead flow cytometry, confirmation; shares compounds with MEKK3 PB1 HTS; Alexa488-MEK5 binding to MEKK2 mutant; percent response, % at 10 µM; 5,900 compounds, 2% hits; in the data active = percent response mostly above about 71%, no sharp cut-off; inactive = mostly below about 38%;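 also: higher means compound restores mutant binding toward wildtype level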
MEKK3-MEK5 inh – MEKK3 wild-type PB1 binding to MEK5, inhibitors, confirmation, biochemical, bead multiplex flow cytometry, single concentration, wildtype. shares compounds with MEKK3 PB1 HTS. Alexa488-MEK5 binding to MEKK3; active compounds read low. binding response (% of control), % at 10 µM. 5,900 compounds, 1.8% hits;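 active = binding response below 72% of control, or above a set upper limit, though filed actives all read lower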;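 also: lower values mean stronger disruption of MEK5 binding to MEKK3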
Numbers stand for hits; – = inactive; · = not tested or not shown; [ ] = another dose, or the depositor's remark.

SMILES	UCH37 DUB inh	T cell modulator	Rce1 inhib	MEKK2 WT-MEK5	MEKK2 mut-MEK5	MEKK3 PB1 HTS	MEKK2wt confirm	MEKK2mut confirm	MEKK3-MEK5 inh
CN(C)CCCNc1cc(C(C)(C)C)nc2c(-c3ccc(Cl)cc3)cnn12	–	–	–	190	–	–	250	89	–
O=C(Cc1ccccc1)NC1(O)C(=O)c2ccccc2C1=O	·	–	–	–	–	–	·	·	·
CCCCCc1ccc(-c2cn(Cc3cccc(OC)c3)nn2)cc1	–	–	–	–	–	–	·	·	·
COc1cc(C=NNC(=O)c2cccc(S(=O)(=O)N3CCCC3)c2)ccc1O	–	·	·	·	·	·	·	·	·
CSC(=NC#N)N1CCN(C(=NC#N)SC)CC1	–	–	–	1.0[inhibitor]	–	2.0[inhibitor]	–	–	–
CC(NC(=O)c1ccccc1)C(=O)NN=Cc1ccc(O)cc1 (stereo not drawn)	–	·	·	·	·	·	·	·	·
CC(C)(C)c1cc(-n2ccnc2)n2ncc(-c3ccc(Cl)cc3)c2n1	–	–	–	–	–	–	·	·	·
COc1cccc(NC(=O)CSc2nnc(Cn3cnc([N+](=O)[O-])n3)n2C)c1	–	–	–	–	–	–	·	·	·
CCC(C)NCCOc1cccc(Br)c1 (stereo not drawn)	–	–	–	–	–	157.0	–	–	–
c1ccc2nc3ccccc3nc2c1	–	–	–	–	–	46.0[inhibitor]	–	–	–
CCC(/C=C1\Sc2ccc(OC)cc2N1CC)=C\c1sc2ccc(OC)cc2[n+]1CCCS(=O)(=O)[O-]	–	–	–	6.0[inhibitor]	–	56[inhibitor]	17[inhibitor]	–	64
COc1ccc(S(=O)(=O)N2CC(C(=O)O)Oc3ccc(Cl)cc32)cc1 (stereo not drawn)	–	–	–	–	36.0	–	–	–	–
CC(=NNC(=O)c1ccccn1)c1c[nH]c2ccccc12	–	·	·	·	·	·	·	·	·
COc1ccc2[nH]c(=O)c(CN(C(=O)c3cccnc3)c3cc(C)ccc3C)cc2c1	–	–	–	–	–	–	·	·	·
C/C(=N/NC(=O)c1ccncc1)c1cc2ccc(O)cc2oc1=O	·	–	·	156.0	–	–	–	–	–
Cc1cc(C)n(-c2nnc(C)n2N=Cc2ccccc2F)n1	–	·	·	·	·	·	·	·	·
COC(=O)c1ccc2c(=O)n(CCCCCC(=O)NCc3ccc4c(c3)OCO4)c(=O)[nH]c2c1	–	–	–	–	–	65.0[inhibitor]	–	–	–
CN(C(=O)COC(=O)c1cccc(S(=O)(=O)N(C)c2ccccc2)c1)C1CCCCC1	–	–	·	·	·	·	·	·	·
Cc1ccc(C)c(N2CCN(CCCNC(=O)Cn3cccc3C(=O)c3ccccc3)CC2)c1	–	–	–	176.0	–	–	–	–	–
Cc1cc(C(=O)COC(=O)Cc2n[nH]c(=O)c3ccccc23)c(C)n1-c1cccc(C(F)(F)F)c1	–	–	–	–	–	136	–	–	–
CON=CC1C(=O)NN=C1c1ccccc1 (stereo not drawn)	–	·	·	·	·	·	·	·	·
CC1=NNC(=O)C1CC(=O)NN=Cc1ccc(C)o1 (stereo not drawn)	–	·	·	·	·	·	·	·	·
